Reference: ChEMBL document CHEMBL1122179, “1-(alkylamino)isochromans: hypotensives with peripheral and central activities” (J Med Chem, 1982)
The source made the active and inactive calls. No cut-off for these calls is given here.

How the values were obtained:
Rattus norvegicus [1] = test: Delta BP refers to oral hypotensive activity of compound which is evaluated at 4 hr and 24 hr in restrained, normotensive conscious rats at a dose of 50 mg/kg; -13/-19; assay type: functional
Procedure, shortened: (§1)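 Female Sprague-Dawley rats, normotensive, restrained in a towel. Blood pressure was read directly via chronic indwelling aortic cannulas exteriorized at the nape, before and 4 and 24 h after an oral dose suspended in carboxymethylcellulose (10 mL/kg). Values from two animals were averaged at each time; a mean change of at least 5 mmHg was taken as significant (p < 0.05).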

Rattus norvegicus [2] = test: Delta BP refers to oral hypotensive activity of compound which is evaluated at 4 hr and 24 hr in restrained, normotensive conscious rats at a dose of 50 mg/kg; assay type: functional, organism-based; set-up: dose 50 mg/kg; procedure, shortened: as §1
Rattus norvegicus [3] = test: Delta BP refers to oral hypotensive activity of compound which is evaluated at 4 hr and 24 hr in restrained, normotensive conscious rats at a dose of 50 mg/kg; -16/-14; assay type: functional; procedure, shortened: as §1
Rattus norvegicus [4] = test: Delta BP refers to oral hypotensive activity of compound which is evaluated at 4 hr and 24 hr in restrained, normotensive conscious rats at a dose of 50 mg/kg; -15/-3; assay type: functional; procedure, shortened: as §1
Rattus norvegicus [5] = test: Delta BP refers to oral hypotensive activity of compound which is evaluated at 4 hr and 24 hr in restrained, normotensive conscious rats at a dose of 50 mg/kg; -19/-21; assay type: functional; procedure, shortened: as §1
Rattus norvegicus [6] = test: Delta BP refers to oral hypotensive activity of compound which is evaluated at 4 hr and 24 hr in restrained, normotensive conscious rats at a dose of 50 mg/kg; 0/-1; assay type: functional; procedure, shortened: as §1
Rattus norvegicus [7] = test: Delta BP refers to oral hypotensive activity of compound which is evaluated at 4 hr and 24 hr in restrained, normotensive conscious rats at a dose of 50 mg/kg; -18/-28; assay type: functional; procedure, shortened: as §1
Rattus norvegicus [8] = test: Delta BP refers to oral hypotensive activity of compound which is evaluated at 4 hr and 24 hr in restrained, normotensive conscious rats at a dose of 15 mg/kg; -8/-10; assay type: functional; procedure, shortened: as §1
Rattus norvegicus [9] = test: Delta BP refers to oral hypotensive activity of compound which is evaluated at 4 hr and 24 hr in restrained, normotensive conscious rats at a dose of 50 mg/kg; -16/-26; assay type: functional; procedure, shortened: as §1
Rattus norvegicus [10] = test: Delta BP refers to oral hypotensive activity of compound which is evaluated at 4 hr and 24 hr in restrained, normotensive conscious rats at a dose of 50 mg/kg; 0/-14; assay type: functional; procedure, shortened: as §1
Rattus norvegicus [11] = test: Delta BP refers to oral hypotensive activity of compound which is evaluated at 4 hr and 24 hr in restrained, normotensive conscious rats at a dose of 50 mg/kg; -13/-2; assay type: functional; procedure, shortened: as §1
Rattus norvegicus [12] = test: Delta BP refers to oral hypotensive activity of compound which is evaluated at 4 hr and 24 hr in restrained, normotensive conscious rats at a dose of 15 mg/kg; -24/-5; assay type: functional; procedure, shortened: as §1
Rattus norvegicus [13] = test: Delta BP refers to oral hypotensive activity of compound which is evaluated at 4 hr and 24 hr in restrained, normotensive conscious rats at a dose of 50 mg/kg; -26/-21; assay type: functional; procedure, shortened: as §1
Rattus norvegicus [14] = test: Delta BP refers to oral hypotensive activity of compound which is evaluated at 4 hr and 24 hr in restrained, normotensive conscious rats at a dose of 50 mg/kg; -10/-3; assay type: functional; procedure, shortened: as §1
Rattus norvegicus [15] = test: Delta BP refers to oral hypotensive activity of compound which is evaluated at 4 hr and 24 hr in restrained, normotensive conscious rats at a dose of 50 mg/kg; -2/2; assay type: functional; procedure, shortened: as §1

`COc1cc2c(cc1OC)C(CN1CCN(c3ccc(Cl)cc3)CC1)OCC2` (centres undefined) showed a Delta blood pressure (Rattus norvegicus [1]) of -13 mmHg.
`COc1cc2c(cc1OC)C(CCCN1CCN(c3ccccc3C)CC1)(c1ccc(F)cc1)OCC2` (centres undefined) was tested, and the Delta blood pressure (Rattus norvegicus [2]) was “inactive”.
Work on `COc1cc2c(cc1OC)C(C)(C)COC2CCN1CCN(c2ccccc2)CC1` (centres undefined) yielded a Delta blood pressure (Rattus norvegicus [3]) of -16 mmHg.
For `COc1cc2c(cc1OC)C(CN1CCN(c3ccccc3OC)CC1)OCC2` (centres undefined), the Delta blood pressure (Rattus norvegicus [4]) was -15 mmHg.
With `COc1cc2c(cc1OC)C(CCN1CCN(c3ccc(Cl)cc3)CC1)OC(C)(C)C2` (centres undefined) the Delta blood pressure (Rattus norvegicus [2]) was “inactive”.
With `COc1cc2c(cc1OC)C(CCN1CCN(c3ccccc3OC)CC1)OCC2` (centres undefined) the Delta blood pressure (Rattus norvegicus [2]) was “inactive”.
For `COc1cc2c(cc1OC)C(C)(CCCN1CCN(c3ccccc3Cl)CC1)OCC2` (centres undefined), the Delta blood pressure (Rattus norvegicus [2]) was “inactive”.
In the case of `COc1cc2c(cc1OC)C(CN1CCN(c3cccc(Cl)c3)CC1)OCC2` (centres undefined), the Delta blood pressure (Rattus norvegicus [2]) is reported as “inactive”.
`COc1cc2c(cc1OC)C(CN1CCN(c3ccccc3Cl)CC1)OCC2` (centres undefined) was tested, and the Delta blood pressure (Rattus norvegicus [2]) was “inactive”.
Compound `COc1cc2c(cc1OC)C(CCCN1CCN(c3ccccn3)CC1)(c1ccc(F)cc1)OCC2` (centres undefined) has a Delta blood pressure (Rattus norvegicus [5]) of -19 mmHg.
For `COc1cc2c(cc1OC)C(C)(C)COC2CCN1CCN(c2ccccc2OC)CC1` (centres undefined), the Delta blood pressure (Rattus norvegicus [2]) was “inactive”.
`COc1cc2c(cc1OC)C(C)(CCCN1CCN(c3cccc(Cl)c3)CC1)OCC2` (centres undefined) was tested, and the Delta blood pressure (Rattus norvegicus [2]) was “inactive”.
`COc1cc2c(cc1OC)C(C)(C)COC2CCN1CCN(c2cccc(C(F)(F)F)c2)CC1` (centres undefined) showed a Delta blood pressure (Rattus norvegicus [6]) of 0 mmHg.
With `COc1cc2c(cc1OC)C(C)(C)COC2CCN1CCN(c2ccc(F)cc2)CC1` (centres undefined) the Delta blood pressure (Rattus norvegicus [2]) was “inactive”.
With `COc1cc2c(cc1OC)C(CCN1CCN(c3ccc(Cl)cc3)CC1)OCC2` (centres undefined) the Delta blood pressure (Rattus norvegicus [5]) was -19 mmHg.
`COc1cc2c(cc1OC)C(C)(C)COC2CCN1CCN(c2ccccc2C)CC1` (centres undefined) gave a Delta blood pressure (Rattus norvegicus [7]) of -18 mmHg and a Delta blood pressure (Rattus norvegicus [8]) of -8 mmHg.
For `COc1cc2c(cc1OC)C(CCN1CCN(c3ccc(F)cc3)CC1)OC(C)(C)C2` (centres undefined), the Delta blood pressure (Rattus norvegicus [9]) was -16 mmHg.
`COc1cc2c(cc1OC)C(CN1CCN(c3ccc(F)cc3)CC1)OCC2` (centres undefined) showed a Delta blood pressure (Rattus norvegicus [10]) of 0 mmHg.
`COc1cc2c(cc1OC)C(C)(C)COC2CCN1CCN(c2ccc(Cl)cc2)CC1` (centres undefined) gave a Delta blood pressure (Rattus norvegicus [11]) of -13 mmHg.
In the case of `COc1cc2c(cc1OC)C(C)(CCCN1CCN(c3ccccc3C)CC1)OCC2` (centres undefined), the Delta blood pressure (Rattus norvegicus [12]) is reported as -24 mmHg and the Delta blood pressure (Rattus norvegicus [13]) is reported as -26 mmHg.
Work on `COc1cc2c(cc1OC)C(C)(CCCN1CCN(c3ccc(F)cc3)CC1)OCC2` (centres undefined) yielded a Delta blood pressure (Rattus norvegicus [14]) of -10 mmHg.
With `COc1cc2c(cc1OC)C(CCN1CCN(c3ccccc3)CC1)OC(C)(C)C2` (centres undefined) the Delta blood pressure (Rattus norvegicus [2]) was “inactive”.
For `COc1cc2c(cc1OC)C(CCN1CCN(c3cccc(C(F)(F)F)c3)CC1)OCC2` (centres undefined), the Delta blood pressure (Rattus norvegicus [15]) was -2 mmHg.
In the case of `COc1cc2c(cc1OC)C(C)(C)COC2CCN1CCN(c2ccccc2Cl)CC1` (centres undefined), the Delta blood pressure (Rattus norvegicus [2]) is reported as “inactive”.
For `COc1cc2c(cc1OC)C(C)(C)COC2CCN1CCN(c2ccccn2)CC1` (centres undefined), the Delta blood pressure (Rattus norvegicus [2]) was “inactive”.
`COc1cc2c(cc1OC)C(C)(CCCN1CCN(c3cccc(C(F)(F)F)c3)CC1)OCC2` (centres undefined) was tested, and the Delta blood pressure (Rattus norvegicus [2]) was “inactive”.
With `COc1cc2c(cc1OC)C(CCCN1CCN(c3cccc(Cl)c3)CC1)(c1ccc(F)cc1)OCC2` (centres undefined) the Delta blood pressure (Rattus norvegicus [2]) was “inactive”.
